Reference: ChEMBL document CHEMBL5647697, “Akt inhibition synergizes with polycomb repressive complex 2 inhibition in the treatment of multiple myeloma” (2019)
Calls of active or inactive are those of the source. The rule behind the calls is not given here.

Legend:
MM1.S [1] = assay: Upregulation of EZH1 mRNA expression in human MM1.S cells at 0.03 to 3 micromo/L at 6 to 48 hrs by qRT-PCR analysis; type: functional, cell-based; conditions: dose 0.03-3 µmol/L, time 6-48 hrs
Method in brief: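 EZH1 mRNA was measured by qRT-PCR in MM.1S and H929 cells. Dose series: cells were treated with graded TAS-117 for 24 h. Time course: cells were treated with 3 μmol/L for the indicated times. Fold change is after GAPDH normalization, relative to the untreated control. Data are SD of triplicates.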

OPM-2/BTZ [2] = assay: Upregulation of EZH1 mRNA expression in human OPM-2/BTZ cells at 0.03 to 3 micromol/L after 6 to 48 hrs by qRT-PCR analysis; conditions: dose 0.03-3 µmol/L, time 6-48 hrs
MM1.S [3] = assay: Synergistic activity against human MM.1S cells assessed as combination index […] in presence of 2.5 uM UNC1999 […] […] compound addition at 0.125 uM incubated for 48 hrs by MTT assay; type: functional
Method in brief: (§1)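 Cells were exposed to the EZH2/EZH1 inhibitor (UNC1999 or GSK126) for 72 h in total, with the Akt inhibitor added for the last 48 h. Viability was read by MTS assay relative to untreated control cells, in triplicate. The combination index for each dose pair came from isobologram analysis.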

[4] = biological target: T1, Serine/threonine-protein kinase AKT (Homo sapiens) (UniProt P31751+Q9Y243+P31749); assay: Inhibition of Akt phosphorylation in human NCI-H929 cells at 0.3 to 5 micromol/L for 6 to 48 hrs by Western blot analysis; type: cell-based; conditions: dose 0.3-5 µmol/L, time 6-48 hrs
Method in brief: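 MM.1S and H929 cells were treated with graded doses for 48 h, or with 5 μmol/L for the stated times. Lysates were immunoblotted, with GAPDH, total Akt and H3 as loading controls.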

OPM-2/BTZ [5] = assay: Synergistic activity against human OPM-2/BTZ cells assessed as combination index preincubated in presence of 1.25 uM UNC1999 for 72 hrs followed by compound addition at 0.5 uM incubated for 48 hrs by MTT assay; type: functional
OPM-2 [6] = assay: Synergistic activity against human OPM-2 cells assessed as combination index preincubated in presence of 1.25 uM UNC1999 for 72 hrs followed by compound addition at 5 uM incubated for 48 hrs by MTT assay; type: functional
MM1.S [7] = assay: Synergistic activity against human MM.1S cells assessed as combination index […] at 0.125 uM incubated for 48 hrs MTT assay; type: functional; method in brief: as §1
OPM-2 [8] = assay: Synergistic activity against human OPM-2 cells assessed as combination index preincubated in presence of 1.25 uM UNC1999 for 72 hrs followed by compound addition at 2.5 uM incubated for 48 hrs by MTT assay; type: functional
NCI-H929 [9] = assay: Downregulation of EZH2 mRNA expression in human NCI-H929 cells at 0.3 to 3 micromol/L after 24 hrs by qRT-PCR analysis; type: functional, cell-based; conditions: dose 0.3-3 µmol/L
Method in brief: (§2)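 MM.1S and H929 cells given TAS-117 at the indicated doses for 24 h. mRNA measured by RT-qPCR, fold change after normalization to GAPDH; SD of triplicates; significance versus untreated control.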

MM1.S [10] = assay: Induction of apoptosis in human MM1.S cells assessed as viable cells preincubated in presence of 5 micromol/L UNC1999 for 48 hrs followed by compound addition at 2 micromol/L incubated for 12 hrs by annexin V/PI staining based flow cytometry (reference value: 88.2%); type: functional; conditions: dose 2 µmol/L, at 2 µM
MM1.S [11] = assay: Upregulation of FOXO4 […] expression in human MM1.S cells assessed as enhanced nuclear accumulation at 1 micromol/L after 24 hrs by immunofluorescence staining; type: functional, cell-based; conditions: dose 1.0 µmol/L
OPM-2 [12] = assay: Synergistic activity against human OPM-2 cells assessed as combination index preincubated in presence of 5 uM UNC1999 for 72 hrs followed by compound addition at 5 uM incubated for 48 hrs by MTS assay
NCI-H929 [13] = assay: Downregulation of E2F1 mRNA expression in human NCI-H929 cells incubated at 0.3 to 3 micromol/L for 24 hrs by qRT-PCR analysis; type: functional, cell-based; conditions: dose 0.3-3 µmol/L; method in brief: as §2
NCI-H929 [14] = assay: Upregulation of FOXO4 […] expression in human NCI-H929 cells assessed as enhanced nuclear accumulation at 1 micromol/L after 24 hrs by immunofluorescence staining; type: functional, cell-based; conditions: dose 1.0 µmol/L
OPM-2/BTZ [15] = assay: Upregulation of EZH1 protein expression in human OPM-2/BTZ cells at 0.03 to 3 micromol/L after 48 hrs by Western blot analysis; type: functional, cell-based; conditions: dose 0.03-3 µmol/L
OPM-2 [16] = assay: Synergistic activity against human OPM-2 cells assessed as combination index preincubated in presence of 2.5 uM GSK126 for 72 hrs followed by compound addition at 5 uM incubated for 48 hrs by MTT assay; type: functional
MM1.S [17] = assay: Synergistic activity against human MM.1S cells assessed as combination index […] compound addition at 0.25 uM incubated for 48 hrs by MTT assay; type: functional; method in brief: as §1
[18] = biological target: T1, Serine/threonine-protein kinase AKT (Homo sapiens); assay: Inhibition of Akt phosphorylation in human OPM-2/BTZ cells after 48 hrs at 0.3 to 2 micromol/L for 48 hrs by Western blot analysis; type: cell-based; conditions: dose 0.3-2 µmol/L
MM1.S [19] = assay: Upregulation of EZH1 protein expression in human MM1.S cells at 0.03 to 3 micromol/L after 48 hrs by Western blot analysis; type: functional, cell-based; conditions: dose 0.03-3 µmol/L
Method in brief: (§3)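 MM.1S and H929 cells were treated with graded TAS-117 for 48 h. EZH1 was detected by immunoblot and quantified relative to the GAPDH loading control.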

NCI-H929 [20] = assay: Induction of apoptosis in human NCI-H929 cells assessed as early apoptotic cells at 2 micromol/L incubated for 12 hrs by annexin V/PI staining based flow cytometry (reference value: 0.37%); type: functional; conditions: dose 2 µmol/L, at 2 µM
NCI-H929 [21] = assay: Induction of apoptosis in human NCI-H929 cells assessed as live cells at 2 micromol/L incubated for 12 hrs by annexin V/PI staining based flow cytometry (reference value: 95.6%); type: functional; conditions: dose 2 µmol/L, at 2 µM
OPM-2 [22] = assay: Synergistic activity against human OPM-2 cells assessed as combination index preincubated in presence of 2.5 uM UNC1999 for 72 hrs followed by compound addition at 5 uM incubated for 48 hrs by MTT assay; type: functional
NCI-H929 [23] = assay: Upregulation of EZH1 protein expression in human NCI-H929 cells at 0.03 to 3 micromol/L after 48 hrs by Western blot analysis; type: functional, cell-based; conditions: dose 0.03-3 µmol/L; method in brief: as §3
MM1.S [24] = assay: Upregulation of FOXO3 […] expression in human MM1.S cells assessed as enhanced nuclear accumulation at 1 micromol/L after 24 hrs by immunofluorescence staining; type: functional, cell-based; conditions: dose 1.0 µmol/L
MM1.S [25] = assay: Downregulation of E2F2 mRNA expression in human MM1.S cells incubated at 0.3 to 3 micromol/L for 24 hrs by qRT-PCR analysis; type: functional, cell-based; conditions: dose 0.3-3 µmol/L; method in brief: as §2
OPM-2/BTZ [26] = assay: Downregulation of CDK2 protein expression in human OPM-2/BTZ cells incubated at 0.3 to 3 micromol/L for 48 hrs by Western blot analysis; type: functional, cell-based; conditions: dose 0.3-3 µmol/L

T1 sequence (P31749 whole entry, looked up): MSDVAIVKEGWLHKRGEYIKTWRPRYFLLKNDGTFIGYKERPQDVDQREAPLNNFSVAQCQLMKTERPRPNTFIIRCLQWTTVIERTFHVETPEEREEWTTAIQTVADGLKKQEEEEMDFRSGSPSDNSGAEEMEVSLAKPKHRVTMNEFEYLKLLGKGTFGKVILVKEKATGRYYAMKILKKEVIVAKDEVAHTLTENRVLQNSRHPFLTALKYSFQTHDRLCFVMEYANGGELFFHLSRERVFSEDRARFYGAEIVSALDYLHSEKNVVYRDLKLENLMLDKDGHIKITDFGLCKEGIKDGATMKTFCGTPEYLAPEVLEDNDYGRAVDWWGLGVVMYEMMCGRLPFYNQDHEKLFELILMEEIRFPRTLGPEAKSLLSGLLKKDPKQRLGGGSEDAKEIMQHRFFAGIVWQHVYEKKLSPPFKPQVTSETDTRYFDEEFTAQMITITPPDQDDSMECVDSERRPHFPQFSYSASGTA
T1 sequence (P31751 whole entry, looked up): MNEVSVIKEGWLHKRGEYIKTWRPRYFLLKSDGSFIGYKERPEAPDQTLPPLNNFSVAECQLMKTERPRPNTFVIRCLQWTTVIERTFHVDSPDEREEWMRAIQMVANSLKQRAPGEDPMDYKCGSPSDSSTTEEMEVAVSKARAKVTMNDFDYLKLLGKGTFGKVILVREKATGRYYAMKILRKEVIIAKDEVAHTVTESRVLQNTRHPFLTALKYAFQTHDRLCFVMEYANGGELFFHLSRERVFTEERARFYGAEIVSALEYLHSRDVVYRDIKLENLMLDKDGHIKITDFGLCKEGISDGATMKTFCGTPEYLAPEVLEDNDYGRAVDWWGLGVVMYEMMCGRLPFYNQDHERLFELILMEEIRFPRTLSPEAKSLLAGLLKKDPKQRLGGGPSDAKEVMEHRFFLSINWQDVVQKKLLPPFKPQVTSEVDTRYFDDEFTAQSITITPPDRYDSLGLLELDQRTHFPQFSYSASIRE
T1 sequence (Q9Y243 whole entry, looked up): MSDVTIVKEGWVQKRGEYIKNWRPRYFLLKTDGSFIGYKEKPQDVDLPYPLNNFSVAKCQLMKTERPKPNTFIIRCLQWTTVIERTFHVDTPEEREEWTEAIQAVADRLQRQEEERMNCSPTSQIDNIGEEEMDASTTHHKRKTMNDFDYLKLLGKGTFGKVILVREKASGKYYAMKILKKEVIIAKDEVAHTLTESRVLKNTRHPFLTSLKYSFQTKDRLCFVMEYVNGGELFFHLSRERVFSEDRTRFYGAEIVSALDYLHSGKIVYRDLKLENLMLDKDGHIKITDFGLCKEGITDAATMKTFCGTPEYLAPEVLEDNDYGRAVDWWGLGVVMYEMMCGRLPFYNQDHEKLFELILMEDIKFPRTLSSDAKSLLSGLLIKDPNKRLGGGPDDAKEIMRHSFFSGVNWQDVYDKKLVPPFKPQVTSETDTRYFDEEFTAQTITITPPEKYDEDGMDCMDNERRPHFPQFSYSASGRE

In the case of `C[C@]1(O)C[C@@](N)(c2ccc(-c3nc4n(c3-c3ccccc3)COc3ccncc3-4)cc2)C1` [PIFUSERTIB], the Activity (MM1.S [1]) is reported as “Dose-Dependent Effect”, the Activity (OPM-2/BTZ [2]) is reported as “Dose-Dependent Effect” and the CI (MM1.S [3]) is reported as 0.217. For the same compound, the inhibition [4] was “Active”, the CI (OPM-2/BTZ [5]) was 0.74 and the CI (OPM-2 [6]) was 1.743. The CI (MM1.S [7]) was 0.253, the CI (OPM-2 [8]) was 1.51 and the Activity (NCI-H929 [9]) was “Active”. The Activity (MM1.S [10]) was 33%, the Activity (MM1.S [11]) was “Active” and the CI (OPM-2 [12]) was 6.32. The Activity (NCI-H929 [13]) was “Active”, the Activity (NCI-H929 [14]) was “Active” and the Activity (OPM-2/BTZ [15]) was “Active”. For the same compound, the CI (OPM-2 [16]) was 6.9, the CI (MM1.S [17]) was 0.584 and the inhibition [18] was “Active”. For the same compound, the Activity (MM1.S [19]) was “Active”, the Activity (NCI-H929 [20]) was 4.49% and the Activity (NCI-H929 [21]) was 91.7%. The CI (OPM-2 [22]) was 3.1, the Activity (NCI-H929 [23]) was “Active” and the Activity (MM1.S [24]) was “Active”. The Activity (MM1.S [25]) was “Active” and the Activity (OPM-2/BTZ [26]) was “Active”.
